Calls of active or inactive are those of the source.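 How the source made its calls: active means strong luminescence drop, meaning toxicity to breast epithelial cells with E-cadherin silenced, a stem-like cancer model; inactive means the rest.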
Key:
[1] = tested on: HMLE_shECad viability, CellTiter-Glo luminescence, 72 h; experiment: HMLE_shECad cancer stem cell-like viability inhibition, dose response, CellTiter-Glo luminescence, dry powder (AID 588704)
How it was run: (§1)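 Material: HMLE breast cells with E-cadherin knockdown (shECad), EMT-induced, CSC-like; Quantity: 1000 cells per well at seeding; Timing: 72 h compound exposure, dosing at 24 h; Measured by: luminescent ATP assay (CellTiter-Glo); Control set: DMSO-only wells as normalization control; Repeats: two replicates (duplicate).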

[2] = as above; details: HMLE_shECad viability, CellTiter-Glo luminescence, 72 h
How it was run: as §1

Compound	AC50 [1]	outcome [2]
CC(C)(C)c1ccc2c(c1)OC(C(=O)N/N=C/c1ccc[nH]1)CO2 (configuration not stated)	3480 nM	–
Cc1cc(Cl)ccc1OCC(=O)N/N=C/c1ccc[nH]1	4580 nM	–
O=C(COc1cc(Cl)ccc1Cl)N/N=C/c1ccc[nH]1	930 nM	–
O=C(COc1ccc(Cl)cc1Cl)N/N=C/c1ccc[nH]1	3390 nM	–
O=C(COc1ccc(Cl)cc1Cl)N/N=C/c1cnc[nH]1	–	inactive
O=C(COc1c(Cl)cc(Cl)cc1Cl)N/N=C/c1ccc[nH]1	470 nM	–
O=C(N/N=C/c1ccc[nH]1)c1cc2ccccc2o1	2460 nM	–
